Compound activity: PubChem BioAssay, several laboratories
An excerpt weighted towards active compounds, which were near 3% of everything screened.
Granule exo inh – lytic granule exocytosis inhibition | hit rate 0.66% among 360,000 | inhibition, % at 10 µM | TALL-104 LAMP-1 surface exposure, flow cytometry; cells stimulated with thapsigargin and PMA | AID 651702;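 active = inhibition above about 55%, limit read from the data; inconclusive = no clear call, values can overlap the other calls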
Pemphigus Ab inh – inhibitors of pemphigus antibody binding to human desmoglein-3 | DSG3-coupled beads, scFv-anti-DSG3-GFP binding, flow cytometry; active compounds read low | binding (percent of control), % at 10 µM | hit rate 0.48% among 310,000 | AID 588358;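 active = binding more than 3 SD below its plate's average and above zero; inconclusive = below that plate limit but binding exactly zero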;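 note: hits lower antibody fragment binding to DSG3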
SENP1 inh – SENP1 (human) catalytic domain inhibition | Q9P0U3 | recombinant SENP1 catalytic domain, CyPet-SUMO1-YPet FRET cleavage | inhibition, % at 10 µM | hit rate 0.21% among 360,000;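 active = inhibition at least 30% at 10 µM, raw YFP signal under a set limit, fluorescence ratio 0.5 to 1.5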
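Compound: 10 µM single point, 0.5% DMSO; Test system: hSENP1 catalytic domain, recombinant; Timing: 50 min reaction at room temperature; Technique: FRET, CFP and YFP emission; Control set: no-enzyme wells low, DMSO-plus-enzyme wells high control.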
Cardio protect – myocardial damage modulation in H9c2 cells. hit rate 0.63% among 360,000. protection from H2O2 cell death, % at 20 µM. H9c2 cardiomyocytes, H2O2 injury protection, ATPLite, 2 h. AID 588492;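 active = compounds giving at least 50% protection of heart cells from peroxide-induced death in the single-dose screen, raw or plate-pattern-corrected value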
HNF4A DNA FP – change in binding of human HNF4 alpha to DNA; activity change, % at 10 µM; P41235; hit rate 0.3% among 360,000; HNF4a-FITC DNA binding, fluorescence polarization, 1 h; in the data active = activity change above about 30%, passing the limit was not always enough
Myeloid diff 2 – promotes myeloid progenitor differentiation. hit rate 1% among 360,000. ER-HoxA9 myeloid progenitors, lysozyme-GFP differentiation, flow cytometry. calls only at 10 µM. AID 624256;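 active = normalized GFP-positive differentiation at or above the plate's own cutoff, the solvent-only control mean plus 3 SD; inconclusive = no clear call, values can overlap the other calls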;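 note: cells exposed to compound for four days before flow analysis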
Large screens that a line does not name were inactive.

COc1ccc(C(=O)NN/C=C/C(=O)c2ccc(Br)cc2)cc1	Cardio protect 58
O=C(/C=C/c1ccccc1)NC(=S)Nc1ccccc1	none
CC(C)(C)c1ccc(OCCCC(=O)NNC(=O)c2ccccc2O)cc1	Cardio protect 52
O=C1C=CC2(O[C@H](c3ccccc3)[C@@H](c3ccccc3)O2)[C@H](Sc2ccccc2O)C1	Granule exo inh 102.5, Myeloid diff 2 active (no result: Pemphigus Ab inh)
CN(C)CCCN(C(=O)c1nc2ccccc2s1)c1nc2ccc(F)cc2s1	none
Cc1ccccc1-n1c(=O)/c(=C\c2ccco2)s/c1=C(/C#N)C(=O)Nc1ccccc1	Cardio protect 71
COC(=O)[C@@]1(C)[C@H]2C(=O)N(C)C(=O)[C@H]2[C@H]2CN=C(SC)N21	none
CCN(CC)C(=O)c1ccc(Cc2cn(C)c3ccccc23)nc1	none (no result: Pemphigus Ab inh)
Cc1cc(C)nc(SCc2ccc(C(=O)N/N=C/c3ccc(C(=O)O)cc3)cc2)n1	Pemphigus Ab inh 27
Cc1onc(-c2ccccc2)c1C(=O)NC(=S)NNC(=O)c1ccccc1O	Cardio protect 60, Myeloid diff 2 active
CCOC(=O)c1[nH]c2cc(OC)c(OC)cc2c1NC(=O)c1ccc2c(c1)OCO2	Pemphigus Ab inh 17
COc1ccc(-c2csc(/C(C#N)=C\c3ccc(OC)c([N+](=O)[O-])c3)n2)cc1	none
CN(C)S(=O)(=O)c1ccc(C(=O)Nc2nc(-c3ccccc3)c(C(=O)c3ccccc3)s2)cc1	none
Cc1ccc(NC(=O)c2ccc(Cl)c(N3C(=O)CCC3=O)c2)cc1	HNF4A DNA FP 54.9
COCCn1c(-c2ccc(-c3ccccc3Cl)o2)nc2c1c(=O)[nH]c(=O)n2CC(C)C	none (no result: Pemphigus Ab inh)
COc1ccc(C(NC(=O)C2CCN(CCCOc3ccccc3)CC2)c2cccs2)cc1 (centres undefined)	none (no result: Pemphigus Ab inh)
COc1cc2[nH]c(=S)nc(NCc3ccccn3)c2cc1OC	Myeloid diff 2 active
COc1ccc(Nc2nc(OC)nc(OC)n2)cc1	none
COc1ccc(N(CC(=O)Nc2ccccc2C)S(=O)(=O)c2ccccc2[N+](=O)[O-])c(OC)c1	Pemphigus Ab inh 24.3
Cc1ccc2nc(-c3ccccc3)cc(C(=O)N(C)CC(=O)Nc3ccccc3Br)c2c1	none
CCN(CC)C(=O)C1=C(C)N(CCC2=CCCCC2)C(=O)C(CC(=O)NCc2cccs2)C1 (centres undefined)	none (no result: Pemphigus Ab inh)
Cc1ccc2nc(/C(C#N)=C\c3ccc([N+](=O)[O-])o3)[nH]c2c1	Granule exo inh 62, Myeloid diff 2 inconclusive
S=c1[nH]nc(-c2cc(-c3ccccc3)n[nH]2)n1/N=C/c1c(Cl)cccc1Cl	Myeloid diff 2 active (no result: Pemphigus Ab inh)
COc1cccc(C2c3c(C)nn(-c4ccc([N+](=O)[O-])cc4)c3N=C3C(=O)Nc4ccccc4N32)c1 (centres undefined)	Cardio protect 56, HNF4A DNA FP 57
COc1cc2c(cc1OC)CN(CCC(C)c1ccc(Cl)cc1)CC2 (centres undefined)	Granule exo inh 64.9
CC(C)n1c(O)c(N=Nc2ccc(Cl)nn2)c2ccccc21	Cardio protect 65
CCCCNC(=O)c1cn(-c2ccc(OCC)cc2)c(=O)c2cc(OC)c(OC)cc12	Cardio protect 65
Fc1cnc(N/N=C/c2ccc(-c3ccc(Br)cc3)o2)nc1N1CCOCC1	none
CCOC(=O)c1c(C)nc2sc3c(=O)n(-c4ccc(C(C)=O)cc4)cnc3c2c1-c1ccc(OC)cc1	Cardio protect 68
Cc1ccc(C(=O)CSc2nc3ccccc3c(=O)[nH]2)cc1	Cardio protect 47
Cc1ccc(S(=O)(=O)CCC(=O)Nc2ccc3c(c2)OCO3)cc1	none
CC1CCN(C(=O)CN(c2cccc(F)c2)S(C)(=O)=O)CC1	none
O=[N+]([O-])c1cc2c(cc1/C=N/n1cnnc1)OCO2	none
CCCCCCCCN1C(=O)[C@H](CC(=O)NCC2CCCCC2)C[C@@]2(C(=O)OC)CCCCC=C12	none (no result: Pemphigus Ab inh, Cardio protect)
CN1CCN(CCC(=O)N/N=C/c2ccccc2F)CC1	none
COc1ccc(/C=N/NC(=O)c2ccc(N(C)S(=O)(=O)c3ccccc3)cc2)cc1	none
CC(OC(=O)c1ccc(-c2ccc([N+](=O)[O-])cc2)o1)C(=O)NC(N)=O (centres undefined)	none
CC(Cc1ccccc1)C(=O)N[C@@H](CO)Cc1ccccc1 (some centres undefined)	Myeloid diff 2 active
CCCc1cc(N2CCN(C(=O)c3ccco3)CC2)n2c(nc3ccccc32)c1C#N	Cardio protect 55 (no result: Pemphigus Ab inh)
CCc1ccccc1Nc1nc(N)nc(COC(=O)c2c(C)noc2C)n1	none
Cc1ccc(OCC(=O)NC2CCSc3ccccc32)cc1 (centres undefined)	none
